Here are results for 2 molecules from article PMC4784479 (Arthritis & rheumatology (Hoboken, N.J.), 2015).

*1 amine or outer side, *2 acyl side, *3 side chain or, on linkers, in order; H or OH if unused. Where a SMILES comes first, the peptide text is derived from it. Bridges are numbered along the chain shown (N, C = ends). Where no end group is shown, it is not given here. [ ]: non-standard residue; d: D form. X1 = O=C(O)C[C@@H](C(=O)[*:2])N(CCCCN[*:3])[*:1]; X2 = C[C@@H](C(=O)[*:2])N(CCCCN[*:3])[*:1]; CO = O=C([*:1])[*:2]

Assay [1] relates to primary mouse BMCs. Briefly: In vitro OC differentiation, primary mouse BMCs. The format is cell-based. To be noted: SE ligand 65–79*0401 29 μM, Fig. 1J. The procedure, abridged: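 Primary bone marrow cells from mouse femurs and tibias were plated at 2 × 10^5/well in MEM with 10% FBS and penicillin/streptomycin. They received 10 ng/ml M-CSF alone for 2 d, then 4 d more with 10 ng/ml M-CSF plus 20 ng/ml RANKL, with or without SE ligand 65–79*0401 (29 μM). Cultures were fixed and TRAP-stained. TRAP-positive cells with more than three nuclei were counted. Results are mean ± SEM; Student's t-test.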

The test system of assay [2] is DBA/1 mice with CIA. Briefly: Collagen-induced arthritis. In kind it is in vivo, mouse. Conditions: disease amelioration at ng/kg-range doses; comparison with ref 24–26.
Assay [3] deals with T1, recombinant mouse CRT (Mus musculus, UniProt P14211).
T1 sequence (P14211 18-416): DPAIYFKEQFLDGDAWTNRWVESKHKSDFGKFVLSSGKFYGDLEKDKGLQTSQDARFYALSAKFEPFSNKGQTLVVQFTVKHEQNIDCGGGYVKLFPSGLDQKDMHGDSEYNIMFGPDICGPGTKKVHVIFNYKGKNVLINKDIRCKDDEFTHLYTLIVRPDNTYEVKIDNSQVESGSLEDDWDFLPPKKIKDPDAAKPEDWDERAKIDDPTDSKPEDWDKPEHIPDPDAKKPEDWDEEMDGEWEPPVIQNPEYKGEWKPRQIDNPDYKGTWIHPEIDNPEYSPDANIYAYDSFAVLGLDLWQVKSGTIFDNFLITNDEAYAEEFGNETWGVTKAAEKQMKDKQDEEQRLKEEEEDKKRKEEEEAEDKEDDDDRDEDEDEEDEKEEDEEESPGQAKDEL
Briefly: SPR direct interaction with CRT. The format is binding. Conditions: immobilized recombinant CRT, Fig. 1A. The gist of the method: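 Direct binding was measured by SPR on a CM5 chip preconditioned with NaOH, HCl and SDS pulses and activated with EDC/NHS. Recombinant mouse CRT was amine-coupled at 100 μg/ml (about 5500 RU), then ethanolamine-blocked. Analytes were injected at various concentrations at 25°C and 10 μl/min in HEPES pH 7.4 buffer with KCl, CaCl2, ZnCl2 and P-20. Signal was read in real time as resonance units.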

In assay [4] the target is T2, SE-activated NO signaling (Mus musculus, UniProt P14211).
T2 sequence (P14211 18-416): T1 sequence (P14211 18-416)
Briefly: SE ligand-activated NO signaling assay. The format is cell-based. To be noted: Linear DKCLA 170 μM, SE ligand 65–79*0401 57 μM, Fig. 1F.

Turning to `CC(C)C[C@@H]1NC(=O)[C@H](CS)NC(=O)[C@H](CCCCN)NC(=O)[C@H](CC(=O)O)N(C(=O)[C@@H](N)Cc2c[nH]c3ccccc23)CCCCNC(=O)NCCCCN([C@@H](C)C(N)=O)C1=O` [HS(4–4)c Trp] (H-W[X1]KCL[X2]-NH2; linker 2-6 via CO; N-terminus and C-terminus assumed), the “Incremental SE-activated OC differentiation” value in assay [1] is reported as “significantly inhibited”. The “In vivo potency in CIA relative to emerging drugs (mg/kg-range doses)” value in assay [2] is recorded as 1,000,000 fold.

Consider Ac-DKCLA (N-terminus assumed) [DKCLA], for which, in assay [3], the “Interaction with CRT (SPR)” value is recorded as “interacted with CRT”. In assay [4], the “Inhibition of SE ligand-activated NO signaling” value is “specifically blocked SE ligand-activated NO signaling”.
